# This is a sample that favours compounds with a hit; in the whole collection about 4.3% have one here.
# MC4R ag barr – agonists of human melanocortin 4 receptor (MC4R) beta-arrestin | U2OS MC4R beta-arrestin complementation, luminescence; percent of melanotan II response, DMSO zero | activation, % at 8.9 µM | hit rate 0.98% among 360,000;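 active = activation above a per-plate cutoff, the mean activation of sample wells on that plate plus 3 SD, cut at about 8% in these data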
# HTR2A ag – mouse HTR2A agonism via beta-arrestin recruitment. activation, % at 7.6 µM. AID 624169. CHO-K1 mHTR2A beta-arrestin complementation, luminescence; percent of 30 µM serotonin response. hit rate 0.66% among 360,000. P35363;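 active = activation above a run cutoff, the mean activation of all tested compounds plus 3 SD, cut at about 14% in these data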;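 note: 0% = plate median of compound wells and 100% = 30 µM serotonin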
# Target sequence (P35363 whole entry, looked up): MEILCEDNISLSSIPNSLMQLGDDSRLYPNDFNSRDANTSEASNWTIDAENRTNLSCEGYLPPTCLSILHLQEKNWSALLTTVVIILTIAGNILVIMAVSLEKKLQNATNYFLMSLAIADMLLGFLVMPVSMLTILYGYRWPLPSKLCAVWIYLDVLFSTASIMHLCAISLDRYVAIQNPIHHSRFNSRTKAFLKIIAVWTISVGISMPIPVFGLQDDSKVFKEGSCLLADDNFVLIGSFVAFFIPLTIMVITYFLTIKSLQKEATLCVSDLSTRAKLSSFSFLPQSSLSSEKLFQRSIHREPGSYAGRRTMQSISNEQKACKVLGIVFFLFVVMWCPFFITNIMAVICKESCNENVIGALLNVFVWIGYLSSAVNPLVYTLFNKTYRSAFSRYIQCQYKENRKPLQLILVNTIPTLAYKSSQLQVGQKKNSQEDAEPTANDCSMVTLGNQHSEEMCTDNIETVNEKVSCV
# Beta2AR agonist – human beta-2 adrenergic receptor agonism by FAP | Am2.2-beta2AR cells, FAP receptor internalization, flow cytometry | P07550 | hit rate 0.43% among 340,000 | response, % (test concentration not listed);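 active = response above a set limit, near 3 SD of response in nonfluorescent compounds, cut at about 42% in these data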
# TAAR1 agonist – agonists of human TAAR1; AID 624467; activation, % at 3 µM; CHO RD-HGA16 TAAR1, Fluo-8 calcium fluorescence; vehicle wells 0%, saturating PEA agonist 100%; Q96RJ0; hit rate 0.99% among 360,000;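 active = activation above the mean activation of all test compounds in the run plus 3 SD, cut at about 38% in these data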
#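 System: CHO-derived RD-HGA16 cells with stable Gα16 and human TAAR1. Times: 17-24 h plating, Fluo-8 75 min 37 °C, 30 min RT. Measured by: calcium-sensitive Fluo-8 signal, excitation 470-495, emission 515-575 nm. Read-out basis: % activation relative to PEA EC100 response. Control set: DMSO and PEA EC100. Repeats: no replicates (n 1).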
# MC4R antagonist – blocks human MC4R cAMP signaling; P32245; MC4R-expressing cells, MTII-stimulated cAMP, LANCE TR-FRET; inhibition, % at 6.5 µM; hit rate 0.48% among 360,000; AID 540295;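 active = inhibition above its plate's cutoff, the mean of tested wells on that plate plus 3 SD, cut at about 29% in these data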;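 note: 0% = Melanotan II alone and 100% = Melanotan II plus saturating MCL0020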
#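 System: U2OS-MC4R stable cell line; Technique: Eu-cAMP/anti-cAMP TR-FRET, emission 671 nm; Repeats: single well per compound; Also added: Melanotan II; Dosing: one concentration, 6.5 µM nominal; Schedule: 30-min compound, 1-h challenge, 1-h detection, room temperature.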
# TAAR1 antagonist – human TAAR1 antagonism. Q96RJ0. CHO RD-HGA16 TAAR1, Fluo-8 calcium fluorescence, antagonist. inhibition, % at 3 µM. hit rate 1.5% among 360,000;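 active = inhibition above a per-plate cutoff, the mean inhibition of test compounds on that plate plus 3 SD, cut at about 49% in these data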;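 note: 0% = DMSO plus EC80 beta-PEA response and 100% = DMSO alone without agonist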
#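 test system = CHO RD-HGA16 cells bearing hTAAR1 | replication = singlicate | controls = DMSO-only wells and EC80 β-PEA-stimulated wells | reagent = EC80 β-phenethylamine stimulus | read-out basis = percent inhibition of PEA-evoked calcium signal, max/basal emission ratio | schedule = seeding 17-24 h prior, 75-min 37 °C, 30-min RT dye loading | signal = kinetic Fluo-8 calcium fluorescence measurement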
# An asterisk follows results filed as active; . = not tested or not shown.
SMILES,MC4R ag barr,HTR2A ag,Beta2AR agonist,TAAR1 agonist,MC4R antagonist,TAAR1 antagonist
CN(CC(=O)Nc1cccc(S(=O)(=O)N2CCCCC2)c1)Cc1ccc(F)cc1,0.1,-7.2,-2.2,5.3,9.5,30.1
CC1CN(c2ccc([N+](=O)[O-])c(NCCOc3ccc(Cl)cc3)c2)CC(C)N1 (configuration not stated),1.2,1.8,18.0,34.1,-9.6,12.3
N#CCn1c2ccccc2c2nc3ccccc3nc21,-0.7,-2.6,-9.8,2.0,-8.5,-14.1
COc1ccc(C(=O)NNC(=O)c2ccc(S(=O)(=O)N3CCCCC3)cc2)cc1,2.1,4.3,7.1,1.7,0.3,-10.4
COc1ccc2cc(C3CC=C(CO)CN3S(=O)(=O)c3ccccc3[N+](=O)[O-])n(C(=O)OC(C)(C)C)c2c1 (configuration not stated),.,-2.2,.,2.6,.,50.0*
Cc1cc(C)cc(NC(=O)c2ccc(Cn3nc(C)c(Cl)c3C)o2)c1,-0.4,-0.2,5.9,28.6,-5.8,54.4*
COc1ccc(CNC(=S)Nc2cc(OC)ccc2OC)cc1,1.4,2.1,3.6,0.9,-4.3,-25.1
CCN(C(=O)COC(=O)C(C)(C)Oc1ccc(Cl)cc1)c1c(N)n(Cc2ccccc2)c(=O)[nH]c1=O,-1.5,-1.1,-5.3,-2.6,0.1,-3.3
COc1ccccc1NS(=O)(=O)c1cccc(NC(=O)CCNC(=O)c2ccccc2OC)c1,-3.3,-7.4,12.5,10.5,2.4,57.4*
COc1ccc(C(C(=O)NCc2ccccc2)N(Cc2ccco2)C(=O)c2snc(C(N)=O)c2N)cc1OC (configuration not stated),-0.1,2.5,9.6,17.5,6.1,57.2*
Oc1c(Cl)cc(Cl)cc1C=Nc1cc(C(F)(F)F)ccc1N1CCc2ccccc2C1,-0.7,-2.5,15.3,-1.0,29.3*,22.5
CCOC(=O)c1ccc(NC(=O)CCc2nc(-c3ccc(C)cc3)no2)cc1,9.7*,-0.7,-2.7,14.6,13.9,0.5
O=C1C=CC(O)(c2cc(=O)c3c(O)cc(O)cc3o2)C=C1,-1.1,-6.8,45.1*,10.8,3.0,11.1
COc1ccc(C2=Nc3ccccc3NC(=O)C2N(CCc2ccccc2)C(=O)c2cccs2)cc1 (configuration not stated),.,-5.9,.,44.0*,.,35.2
CCOc1ccc(C(=O)Nc2ccc(Cc3ccncc3)cc2)cc1Br,2.2,-1.8,7.5,2.1,5.0,-0.7
NC(=O)c1nsc(C(=O)N(c2cccc(F)c2)C(C(=O)NC2CCCC2)c2ccco2)c1N (configuration not stated),8.9*,0.7,-5.3,7.0,-2.0,0.2
CCCCN1CC(COCc2ccccc2)Oc2cccc(OCCN3C(=O)[C@@H]4[C@H](C3=O)C3C=C[C@H]4C3)c2S1(=O)=O (some centres not stated),-0.9,0.3,18.2,17.9,15.3,69.8*
O=c1ccc(-c2nc3ccccc3n2C(CCc2ccccc2)c2nc3ccccc3[nH]2)c[nH]1 (configuration not stated),.,-2.4,.,5.1,.,-19.3
CCCOc1ccc(CC(=O)N/N=C\c2ccc(F)cc2)cc1,2.9,-1.3,-3.5,19.2,2.0,17.5
CN(C(=O)N1CCN(c2ccccn2)CC1)c1ccccc1,0.3,0.0,-7.7,2.7,0.4,9.8
COc1ccc(/C=N/NC(=O)c2nnn(-c3nonc3N)c2CN(C)c2ccccc2)cc1,-2.6,0.9,16.5,11.8,-1.0,-8.2
Cc1cc(N2CCC(C)CC2)nc(SCC(=O)c2ccccc2)n1,-0.8,-6.8,-0.6,19.8,2.0,53.9*
CCn1c(SCc2nc3ccccc3c(=O)[nH]2)nnc1-c1cccnc1,-2.4,-2.4,-5.4,7.8,8.7,2.1
CCN(CC(=O)Nc1c(F)cccc1F)C(=O)CCCSc1nc2ccccc2[nH]1,-1.2,0.3,.,3.8,8.1,-10.1
COc1ccc(N2CCN(C(=O)C(=O)c3cccc([N+](=O)[O-])c3)CC2)cc1,.,-1.4,.,-0.5,.,-9.2
SMILES,MC4R ag barr,HTR2A ag,Beta2AR agonist,TAAR1 agonist,MC4R antagonist,TAAR1 antagonist
Cc1cc(C)c(C)c(OC(=O)c2sc(Cl)nc2C)c1,0.8,6.1,92.3*,-0.6,25.1,-6.1
COc1ccc(CN(C)C(=O)C(Cc2ccccc2)NC(=O)c2ccccc2)c(OC)c1OC (configuration not stated),-0.7,-0.2,.,10.3,15.8,53.7*
COC(=O)C1=C(C)N(CCc2ccc(OC)cc2)C(=O)C1,1.4,7.0,17.9,16.2,0.3,51.8*
CN(CCOc1ccccc1)C(=O)c1ccc(Cl)c(S(=O)(=O)N2CCCCC2)c1,1.4,-6.2,0.4,14.6,-5.6,-12.1
COc1cccc(OCC(O)CN2CCC(CN3C(=O)c4cccc5cccc(c45)C3=O)CC2)c1 (configuration not stated),2.1,-3.1,3.9,4.4,13.8,-1.7
OC(CNC1CCCc2ccccc21)COc1c(Cl)cccc1Cl (configuration not stated),-0.9,-4.3,2.6,69.0*,2.1,9.6
C=C(C)Cn1c2ccc(NC(=O)CCc3cccc(Cl)c3)cc2c(=O)n1C,-2.8,-4.0,.,2.3,-14.0,-7.0
CCc1cccc(OCC(=O)Nc2ccc(C)c(S(=O)(=O)N3CCCCCC3)c2)c1,-2.9,6.3,-2.4,3.6,0.6,50.1*
CC(C)C(C(=O)Nc1ccncc1)c1ccc(Cl)cc1 (configuration not stated),-2.7,-5.9,8.0,53.9*,5.9,36.6
O=C(c1cc2c(s1)-c1ccccc1S(=O)(=O)C2)N1CCN(Cc2ccccc2)CC1,0.2,-0.6,-4.2,12.5,12.0,51.0*
CC1(C(=O)NS(=O)(=O)C2CC2)CCCN(C(=O)c2ccc3ccccc3c2)C1 (configuration not stated),0.5,-3.5,.,0.7,16.7,-18.2
COc1ccc(S(=O)(=O)N(C)C[C@@H]2Oc3c(NS(C)(=O)=O)cccc3C(=O)N([C@@H](C)CO)C[C@H]2C)cc1,0.5,5.4,2.8,1.4,5.2,-10.6
COC(=O)c1ccc(-c2c(-c3ccccc3)ncc3cc(F)ccc23)cc1,4.8,-3.5,-10.3,3.0,-2.9,10.5
COc1ccc(CN2CCC2(C)C(=O)Nc2cnc3ccccc3c2)c2ccccc12 (configuration not stated),0.4,1.9,.,1.2,-0.2,31.6
C#CCOCCOCCOCCNc1nc(N2CCN(C(=O)[C@H](Cc3ccc(O)cc3)n3cc([C@@H](N)C(C)CC)nn3)CC2)nc(N2CCN(C(=O)[C@H](Cc3cc4ccccc4[nH]3)n3cc([C@@H](N)C(C)CC)nn3)CC2)n1 (some centres not stated),0.3,8.2,58.4*,.,-3.5,.
COC(=O)Cc1ccc(NC(C)=O)cc1,-0.2,-1.5,0.8,9.3,3.7,-0.1
NC(=O)c1nsc(C(=O)N(c2cccc(F)c2)C(C(=O)NCc2ccccc2)c2ccc(O)cc2)c1N (configuration not stated),0.5,12.5,1.2,17.7,18.3,52.5*
CC(NCC(O)COc1ccc(Br)cc1)c1ccccc1 (configuration not stated),1.1,-3.1,41.8,43.0*,6.1,3.3
O=[N+]([O-])c1ccc2nc(/C=C/c3ccc(Cl)cc3)[nH]c2c1,-0.2,-5.0,20.8,3.8,5.7,53.0*
CCc1ccc([C@@H]2CC=C(C(=O)O)[C@H](c3ccc(Cl)cc3)N2S(=O)(=O)c2ccc(C)cc2)cc1,-0.4,-3.2,-0.6,8.9,1.4,51.5*
CCCOC(=O)c1ccc(Oc2cn[nH]c2-c2ccc(O)cc2O)cc1,9.5*,1.7,13.1,6.4,-4.5,7.2

# High-throughput results as filed in PubChem BioAssay.
